Active and inactive are the calls of the source. No cut-off for these calls is given here.
Tests used:
[1] = biological target: T1, Muscarinic acetylcholine receptor M1 (Homo sapiens) (UniProt P11229); experiment: Displacement of [3H]NMS from human muscarinic M1 receptor expressed in CHO Flp-In cells after 1 hr by microbeta liquid scintillation counting-based radioligand binding assay; type: cell-based
T1 sequence (whole entry): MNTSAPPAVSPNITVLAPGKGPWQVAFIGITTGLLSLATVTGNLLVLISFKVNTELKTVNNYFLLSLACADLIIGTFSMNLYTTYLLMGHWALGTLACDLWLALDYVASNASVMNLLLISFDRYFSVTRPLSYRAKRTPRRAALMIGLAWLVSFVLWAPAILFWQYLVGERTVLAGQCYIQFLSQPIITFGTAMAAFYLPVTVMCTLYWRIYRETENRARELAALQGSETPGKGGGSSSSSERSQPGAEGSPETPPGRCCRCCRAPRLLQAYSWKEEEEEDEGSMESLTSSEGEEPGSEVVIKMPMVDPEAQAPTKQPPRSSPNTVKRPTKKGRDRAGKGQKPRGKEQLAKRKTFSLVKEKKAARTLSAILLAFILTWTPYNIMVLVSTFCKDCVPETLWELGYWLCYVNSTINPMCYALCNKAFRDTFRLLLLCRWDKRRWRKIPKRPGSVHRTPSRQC
How it was run: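 Intact adherent Flp-In CHO cells expressing hM1 (10⁴ cells/well), incubated with 0.2 nM [3H]NMS, varying ACh and modulator in HEPES-buffered saline pH 7.4 for 1 h at 37 °C. Washed with ice-cold 0.9% NaCl, then scintillation counted. Fitted to an allosteric ternary complex model with [3H]NMS KA 0.2 nM. Mean ± SEM, ≥3 experiments in duplicate.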

[2] = biological target: T1, Muscarinic acetylcholine receptor M1 (Homo sapiens); experiment: Positive allosteric modulation of human muscarinic M1 receptor expressed in CHO Flp-In cells assessed as functional cooperativity with acetylcholine measured as IP1 accumulation after 1 hr by HTRF method; type: cell-based
How it was run: (§1)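 Suspended Flp-In CHO cells stably expressing hM1, stimulated at 10⁶ cells/ml in HEPES buffer with 50 mM LiCl, pH 7.4, using increasing ACh with or without increasing modulator, 1 h at 37 °C, 5% CO2. IP1 read by HTRF (665/590 nm ratio). Curves fitted globally to the operational model of allosterism, with KB fixed from binding. Mean ± SEM, ≥3 experiments in duplicate.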

[3] = biological target: T1, Muscarinic acetylcholine receptor M1 (Homo sapiens); experiment: Allosteric agonist activity at human muscarinic M1 receptor expressed in CHO Flp-In cells assessed as intrinsic activity measured as IP1 accumulation after 1 hr by HTRF method; type: functional, cell-based; how it was run: as §1
[4] = biological target: T1, Muscarinic acetylcholine receptor M1 (Homo sapiens); experiment: Positive allosteric modulation of human muscarinic M1 receptor expressed in CHO Flp-In cells assessed as functional cooperativity with acetylcholine measured as IP1 accumulation upto 30 uM after 1 hr by HTRF method; type: cell-based; how it was run: as §1

SMILES | Kb [1] | pKb [1] | log(activity) [2] | Intrinsic activity [3] | log(IA) [3] | Activity [4]
COC(=O)c1ccc(COc2ccccc2-c2ccn([C@H]3CCCC[C@@H]3O)c(=O)c2)cc1 (racemic) | 87 µM | 4.06 | 0.96 | 0.54 | -0.26 | 
COC(=O)c1cccc(COc2ccccc2-c2ccn([C@H]3CCCC[C@@H]3O)c(=O)c2)c1 (racemic) | 100 µM | 3.99 | 0.52 | 0.15 | -0.82 | 
NC(=O)c1ccc(COc2ccccc2-c2ccn([C@H]3CCCC[C@@H]3O)c(=O)c2)cc1 (racemic) | 22 µM | 4.66 | 2.36 | 0.89 | 0.05 | 
Nc1ccccc1-c1ccn([C@H]2CCCC[C@@H]2O)c(=O)c1 (racemic) |  | 3.86 |  |  |  | inactive
O=c1cc(-c2ccccc2NCc2ccc(-c3ccccc3)cc2)ccn1[C@H]1CCCC[C@@H]1O (racemic) | 69 µM | 4.16 |  |  |  | inactive
O=c1cc(-c2ccccc2NCc2ccc(-c3ccncc3)cc2)ccn1[C@H]1CCCC[C@@H]1O (racemic) | 9.3 µM | 5.03 |  |  |  | inactive
O=c1cc(-c2ccccc2NCc2ccc(-c3cncnc3)cc2)ccn1[C@H]1CCCC[C@@H]1O (racemic) |  | 3.86 | 0.68 | 1.1 | 0.04 | 
O=c1cc(-c2ccccc2NCc2ccc(Br)cc2)ccn1[C@H]1CCCC[C@@H]1O (racemic) | 45 µM | 4.35 |  |  |  | inactive
O=c1cc(-c2ccccc2O)ccn1[C@H]1CCCC[C@@H]1O (racemic) | 79 µM | 4.1 |  |  |  | inactive
O=c1cc(-c2ccccc2OCc2ccc(-c3cccnc3)cc2)ccn1[C@H]1CCCC[C@@H]1O (racemic) | 19 µM | 4.72 | 1.29 | 0.38 | -0.42 | 
O=c1cc(-c2ccccc2OCc2ccc(-c3cnn(CC4CCCCC4)c3)cc2)ccn1[C@H]1CCCC[C@@H]1O (racemic) | 30 µM | 4.52 |  |  |  | inactive
O=c1cc(-c2ccccc2OCc2ccc(-c3cnn(Cc4ccccc4)c3)cc2)ccn1[C@H]1CCCC[C@@H]1O (racemic) | 21 µM | 4.68 |  |  |  | inactive
O=c1cc(-c2ccccc2OCc2ccc(-c3ncco3)cc2)ccn1[C@H]1CCCC[C@@H]1O (racemic) | 28 µM | 4.56 | 1.61 | 0.57 | -0.24 | 
O=c1cc(-c2ccccc2OCc2ccc(-c3nccs3)cc2)ccn1[C@H]1CCCC[C@@H]1O (racemic) | 11 µM | 4.96 | 0.8 | 0.45 | -0.35 | 
O=c1cc(-c2ccccc2OCc2ccc(Br)cc2F)ccn1[C@H]1CCCC[C@@H]1O (racemic) | 18 µM | 4.75 |  |  |  | inactive
O=c1cc(-c2ccccc2OCc2ccc(C(F)(F)F)cc2)ccn1[C@H]1CCCC[C@@H]1O (racemic) | 36 µM | 4.44 | 0.4 | 0.77 | -0.11 | 
O=c1cc(-c2ccccc2OCc2cccc(C(F)(F)F)c2)ccn1[C@H]1CCCC[C@@H]1O (racemic) | 30 µM | 4.53 | 0 | 1.02 | 0.01 | 
O=c1cc(-c2ccccc2OCc2ccccc2C(F)(F)F)ccn1[C@H]1CCCC[C@@H]1O (racemic) | 33 µM | 4.48 |  |  |  | inactive

The remaining lines, values ahead:

Kb [1] | pKb [1] | log(activity) [2] | Intrinsic activity [3] | log(IA) [3] | Activity [4] | SMILES
52 µM | 4.28 | 0.8 | 0.08 | -1.1 |  | COc1ccc(COc2ccccc2-c2ccn([C@H]3CCCC[C@@H]3O)c(=O)c2)cc1 (racemic)
65 µM | 4.19 | 0.84 | 1.45 | 0.16 |  | COc1cccc(COc2ccccc2-c2ccn([C@H]3CCCC[C@@H]3O)c(=O)c2)c1 (racemic)
30 µM | 4.53 |  |  |  | inactive | COc1ccccc1COc1ccccc1-c1ccn([C@H]2CCCC[C@@H]2O)c(=O)c1 (racemic)
14 µM | 4.85 | 0.49 | 0.19 | -0.73 |  | N#Cc1ccc(COc2ccccc2-c2ccn([C@H]3CCCC[C@@H]3O)c(=O)c2)cc1 (racemic)
87 µM | 4.06 | 0.88 | 0.25 | -0.59 |  | N#Cc1cccc(COc2ccccc2-c2ccn([C@H]3CCCC[C@@H]3O)c(=O)c2)c1 (racemic)
42 µM | 4.38 |  |  |  | inactive | N#Cc1ccccc1COc1ccccc1-c1ccn([C@H]2CCCC[C@@H]2O)c(=O)c1 (racemic)
91 µM | 4.04 | 0.87 |  | -3 |  | NC(=O)c1cccc(COc2ccccc2-c2ccn([C@H]3CCCC[C@@H]3O)c(=O)c2)c1 (racemic)
 | 3.88 | 0.92 |  | -1.24 |  | O=C(O)c1ccc(COc2ccccc2-c2ccn([C@H]3CCCC[C@@H]3O)c(=O)c2)cc1 (racemic)
91 µM | 4.04 | 1.08 | 0.2 | -0.69 |  | O=C(O)c1cccc(COc2ccccc2-c2ccn([C@H]3CCCC[C@@H]3O)c(=O)c2)c1 (racemic)
10 µM | 4.99 | 1.09 | 1.38 | 0.14 |  | O=c1cc(-c2ccccc2OCc2ccc(-c3ccccc3)cc2)ccn1[C@H]1CCCC[C@@H]1O (racemic)
58 µM | 4.24 |  |  |  | inactive | O=c1cc(-c2ccccc2OCc2ccc(Br)cc2)ccn1[C@H]1CCCC[C@@H]1O (racemic)
60 µM | 4.22 | 1.15 | 1 | 0 |  | O=c1cc(-c2ccccc2OCc2ccc(F)cc2)ccn1[C@H]1CCCC[C@@H]1O (racemic)
19 µM | 4.71 |  |  |  | inactive | O=c1cc(-c2ccccc2OCc2ccc(Oc3ccccc3)cc2)ccn1[C@H]1CCCC[C@@H]1O (racemic)
41 µM | 4.38 | 0.85 | 0.78 | -0.11 |  | O=c1cc(-c2ccccc2OCc2cccc(F)c2)ccn1[C@H]1CCCC[C@@H]1O (racemic)
28 µM | 4.55 | 0.94 | 0.58 | -0.24 |  | O=c1cc(-c2ccccc2OCc2ccccc2)ccn1[C@H]1CCCC[C@@H]1O (racemic)
30 µM | 4.52 | 0.62 | 0.44 | -0.36 |  | O=c1cc(-c2ccccc2OCc2ccccc2F)ccn1[C@H]1CCCC[C@@H]1O (racemic)

Reference: ChEMBL document CHEMBL3758148, “4-Phenylpyridin-2-one Derivatives: A Novel Class of Positive Allosteric Modulator of the M1 Muscarinic Acetylcholine Receptor” (J Med Chem, 2016)
